pIC50: −log10 of the molar value.
How the values were obtained:
4T1 cells = assay: 4T1 cell-based IC50; conditions: Mus musculus, 4T1, 24 h
In short: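 4T1 cells exposed to 0–20 µM test compound for 24 h. Whole-cell lysates were immunoblotted for Id1. Band intensities were read on 700/800 nm infrared channels, blank-subtracted and normalised to tubulin, and IC50 was taken from these blots.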

HUVECs [1] = assay: HUVEC cell branching assay on matrigel; assay type: cell-based, human; conditions: 0–40 μM, 18–20 h on matrigel, vs vehicle, p < 0.05
In short: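 HUVECs (80,000 per well) in EGM-2 containing the test compound at the indicated concentration were plated on Matrigel pre-solidified for 30 min at 37°C. After 18–20 h, media was removed and wells were fixed in 10% buffered formalin for 15 min. Tubes were imaged by inverted microscope at 10x. Nodes, junctions, meshes and total branching length were scored by Angiogenesis Analyzer, n = 4 per concentration, Wilcoxon test.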

ID1, ID2, ID3, and ID4 = assay: Western blot for ID proteins in HCT116 cells; assay type: cell-based, human; conditions: HCT116, 40 μM, 0-48 hours
[2] = system: choroidal neovascularization; assay: Laser-induced choroidal neovascularization; assay type: in vivo, mouse
In short: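 Female C57BL/6 mice aged 4–6 weeks had laser rupture of Bruch's membrane at three sites per eye. Test compounds (1 or 5 µg) or DMSO were given intravitreally. At day 14, choroidal flat mounts were stained with FITC-Griffonia simplicifolia lectin, and CNV area was measured by fluorescence image analysis by an observer masked to group.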

E47-ID1 cellular complex = target: T1, E47-ID1 cellular complex (Homo sapiens, UniProt P41134); assay: Immunoprecipitation of endogenous ID1 and E47 in HCT116 cells; assay type: cell-based; conditions: HCT116, 60 μM, 1 h
T1 sequence (P41134 1-155): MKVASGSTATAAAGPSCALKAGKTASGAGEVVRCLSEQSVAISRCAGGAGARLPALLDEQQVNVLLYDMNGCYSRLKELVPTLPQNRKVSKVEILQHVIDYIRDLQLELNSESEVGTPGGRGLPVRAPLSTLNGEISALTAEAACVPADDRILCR
In short: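 HCT116 cells were exposed for 1 h and lysed in NP40 or RIPA buffer with phosphatase/protease inhibitors, then cleared 15 min at 15,000 rpm, 4°C. Lysates were immunoprecipitated overnight at 4°C with anti-ID1 or anti-E2A plus protein G/A beads, washed four times and eluted in SDS sample buffer. SDS-PAGE/PVDF blots (5% milk in TBS-0.1% Tween20) were probed for ID1 (1:500) or E2A (1:1000), alongside whole-cell lysate blots.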

Id1 crystals = target: T2, Id1 crystals (Mus musculus, UniProt P20067); assay: Exposure of Id1 crystals to compound; conditions: DMSO alone had no such effect
T2 sequence (P20067 51-104): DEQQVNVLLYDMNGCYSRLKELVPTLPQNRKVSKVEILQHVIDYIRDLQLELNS
In short: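 Mouse Id1 (residues 51–104) crystals grown by hanging-drop vapour diffusion at 4°C. Protein at 2.8 mg/mL (20 mM Tris pH 8.0, 0.25 M NaCl, 5 mM DTT) was mixed 1:1 with reservoir of 0.1 M sodium citrate pH 6.5, 0.2 M magnesium acetate and 10% PEG8000.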

HUVECs [3] = assay: HUVEC cell cycle analysis; assay type: cell-based, human; conditions: 20 μM, 24 h
In short: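 Cells exposed to test compound or DMSO, then trypsinised, PBS-washed and fixed in 70% ethanol at −20°C. After centrifugation and PBS wash, cells were stained in PI/RNase buffer for 15 min at room temperature. DNA content was analysed by flow cytometry.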

ID1 = target: T3, ID1 (Homo sapiens, UniProt P41134); assay: Western blot for ID1 in HUVECs; assay type: cell-based; conditions: 0–40 μM, 24 h
T3 sequence (P41134 1-155): T1 sequence (P41134 1-155)
In short: (§1)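 HUVECs treated with 0–40 µM test compound for 24 h. Whole-cell lysates were immunoblotted for the target protein. Infrared band intensities were blank-subtracted and normalised to tubulin.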

Cyclin D1 [4] = assay: Western blot for Cyclin D1 in HCT116 cells; assay type: cell-based, human; conditions: HCT116, 40 μM, 0-48 hours
E protein binding = assay: EMSA on whole cell lysates from HCT116 cells; assay type: cell-based, human; conditions: HCT116, 40 μM, 24 h
Cyclin D1 [5] = assay: Western blot for Cyclin D1 in HUVECs; assay type: cell-based, human; conditions: 0–40 μM, 24 h
In short: as §1

[6] = Concentration of AGX51 in the eyes after i.p. dosing; assay type: in vivo, mouse
In short: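 Test compound given i.p. at 30 mg/kg. Eyes were dissected at time points over 24 h, extracted, and compound content per eye measured by mass spectrometry.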

CCC(=O)N(CCC(c1ccc2c(c1)OCO2)c1ccccc1OC)Cc1ccccc1 (stereo not drawn) [AGX51, N-(3-(benzo[d][1,3]dioxol-5-yl)-3-(2-methoxyphenyl)propyl)-N-benzylpropionamide]
pIC50 (4T1 cells): 4.57 | vascular branching (nodes, junctions, meshes, total branching length) (HUVECs [1]): significantly impaired in a dose-dependent manner | ID1, ID2, ID3 and ID4 protein levels (ID1, ID2, ID3, and ID4): reduced levels of ID1, ID2, ID3, and ID4 | area of CNV ([2]; intravitreal 5 μg on days 1 and 7, day 14, p < 0.05): effective at significantly reducing CNV | area of CNV ([2]; twice-daily i.p. injections ~30 mg/kg (500 μg), 14 days, vs vehicle, p < 0.05): significantly reduced CNV | area of CNV ([2]; two intravitreal injections of 10 μg 1 week apart, day 14, vs vehicle, p < 0.05): significantly suppressed CNV | levels of co-precipitated E47 / ID1 (E47-ID1 cellular complex): markedly reduced the levels of the co-precipitated proteins | effect on Id1 crystals (Id1 crystals): the crystals melted | cell cycle effect (HUVECs [3]): G0/G1 growth arrest | concentration at which a significant decrease in ID1 protein levels was observed (ID1): 10 µM | Cyclin D1 levels (Cyclin D1 [4]): reduction in Cyclin D1 levels | E protein binding in cell lysates (E protein binding): small increase in E protein binding | Cyclin D1 levels (Cyclin D1 [5]): reduction in Cyclin D1 levels | half-life ([6]; male, BALB/c, mouse, eye, ip, 30 mg/kg): 3.7 h | maximum concentration in the eye ([6]; mice, i.p. 30 mg/kg, after 30 min): ~ 4 ng/eye

— article PMC6896334 (Cell reports, 2019)
